Laboratory results as given in ChEMBL document CHEMBL1149381, “New arylthioindoles: potent inhibitors of tubulin polymerization. 2. Structure-activity relationships and molecular modeling studies” (J Med Chem, 2006).
pIC50: −log10 of the molar value. Activity calls are given as the source filed them. The rule behind the calls is not given here.

Assays:
Tubulin = assay: Inhibition of tubulin polymerization; format: functional, Homo sapiens
Procedure, shortened: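 Tubulin 10 µM in 0.8 M monosodium glutamate (pH 6.6), preincubated 15 min at 30 °C with varying drug, chilled on ice, then GTP added to 0.4 mM. Turbidity followed at 350 nm for 20 min at 30 °C. Extent of assembly measured and IC50 derived.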

MCF7 = assay: Inhibition of growth of MCF7 cells; format: functional, cell-based; conditions: Homo sapiens
SCLC = assay: Inhibition of growth of SCLC cells; format: functional, cell-based; conditions: Homo sapiens
Tubulin (Homo sapiens) = Tubulin (Homo sapiens) (UniProt P68371+Q9H4B7+P0DPH7+P68366+Q13509+Q71U36+P04350+Q3ZCM7+P07437+P68363+Q9BQE3+Q6PEY2+Q13885+Q9BVA1+Q9BUF5); assay: Displacement of [3H]colchicine from tubulin; format: protein-complex assay; conditions: concentration not given here
Procedure, shortened: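 [3H]Colchicine 5.0 µM with 1.0 µM tubulin and 5.0 µM inhibitor, incubated 10 min at 37 °C. Result given as % inhibition of colchicine binding.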

[1] = molecular target: Heat shock protein HSP 90-alpha (Homo sapiens) (UniProt P07900); assay: Binding affinity to Hsp90-alpha by fluorescent polarization assay
Procedure, shortened: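 Fluorescence polarization competition with recombinant Hsp90α (30 nM) and GM-BODIPY (fluorescent geldanamycin, 5 nM) in 20 mM K-HEPES pH 7.3, 50 mM KCl, 5 mM MgCl2, 20 mM Na2MoO4, 0.01% NP40, 0.1 mg/mL bovine gamma globulin, 2 mM DTT. Shaken 24 h at 4 °C, mP read. EC50 = competitor concentration displacing 50% of probe.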

| SMILES | pIC50 (Tubulin) | pIC50 (MCF7) | pIC50 (SCLC) | inhibition (Tubulin (Homo sapiens)) [%] | Activity [1] |
| --- | --- | --- | --- | --- | --- |
| CCOC(=O)c1[nH]c2cc(OC)c(OC)cc2c1Sc1cc(OC)c(OC)c(OC)c1 | 4.66 | 6.00 |  |  |  |
| COC(=O)c1[nH]c2cccc(OC)c2c1Sc1ccccc1 | < 4.40 | < 5.60 |  |  |  |
| CCOC(=O)c1[nH]c2ccccc2c1Sc1ccc(OC)cc1 | < 4.40 | < 5.60 | < 5.00 |  |  |
| CCOC(=O)c1[nH]c2cc(OC)c(OC)cc2c1S(=O)(=O)c1ccccc1 | < 4.40 | < 5.60 |  |  |  |
| CC(C)OC(=O)c1[nH]c2ccccc2c1Sc1ccccc1 | 4.74 | < 5.60 |  |  |  |
| CCC(C)OC(=O)c1[nH]c2ccccc2c1Sc1ccccc1 (centres undefined) | < 4.40 | < 5.60 |  |  |  |
| CCOC(=O)c1[nH]c2ccccc2c1Sc1cc(OC)c(OC)c(OC)c1 |  |  |  | 51 |  |
| CCOC(=O)c1[nH]c2ccccc2c1Sc1cccc(OC)c1 | 5.54 | 6.82 | 6.23 | 48 |  |
| COC(=O)c1[nH]c2ccc(Cl)cc2c1S(=O)(=O)c1cccc(OC)c1 | 4.51 | < 5.60 | < 5.00 |  |  |
| CC(C)CCOC(=O)c1[nH]c2ccccc2c1Sc1ccccc1 | < 4.40 | < 5.60 |  |  |  |
| COC(=O)c1[nH]c2ccc(Cl)cc2c1Sc1cc(OC)c(OC)c(OC)c1 |  |  |  | 57 | inactive |
| CCOC(=O)c1[nH]c2ccc(OC)cc2c1Sc1cc(OC)c(OC)c(OC)c1 | 5.62 | 7.34 |  | 71 |  |
| COC(=O)c1[nH]c2ccc(Cl)cc2c1Sc1cc(OC)cc(OC)c1 | 5.66 | 7.47 | 7.74 | 82 |  |
| COC(=O)c1[nH]c2ccc(Cl)cc2c1S(=O)(=O)c1ccc(OC)cc1 | < 4.40 | < 5.60 |  |  |  |
| COC(=O)c1[nH]c2ccc(Cl)cc2c1S(=O)(=O)c1ccccc1OC | < 4.40 | < 5.60 |  |  |  |
| COC(=O)c1[nH]c2cc(OC)c(OC)cc2c1Sc1cc(OC)c(OC)c(OC)c1 | < 4.40 | 5.80 |  |  |  |

| SMILES | pIC50 (Tubulin) | pIC50 (MCF7) | pIC50 (SCLC) | inhibition (Tubulin (Homo sapiens)) [%] | Activity [1] |
| --- | --- | --- | --- | --- | --- |
| CCCOC(=O)c1[nH]c2ccccc2c1Sc1ccccc1 | < 4.40 | < 5.60 |  |  |  |
| CCOC(=O)c1[nH]c2ccc(OC)cc2c1Sc1ccc(OC)cc1 | < 4.40 | < 5.60 | < 5.00 |  |  |
| COC(=O)c1[nH]c2ccc(Cl)cc2c1Sc1cccc(OC)c1 | 5.74 | 6.48 | 5.49 | 53 |  |
| CCCCOC(=O)c1[nH]c2ccccc2c1Sc1ccccc1 | < 4.40 | < 5.60 |  |  |  |
| CCOC(=O)c1[nH]c2ccccc2c1Sc1ccccc1OC | 4.92 | < 5.60 |  |  |  |
| CC(C)(C)OC(=O)c1[nH]c2ccccc2c1Sc1ccccc1 | < 4.40 | < 5.60 |  |  |  |
| COC(=O)c1[nH]c2ccc(Cl)cc2c1Sc1ccccc1OC | 5.38 | 5.89 | 5.15 | 34 |  |
| COC(=O)c1[nH]c2ccc(OC)cc2c1S(=O)(=O)c1ccccc1 | < 4.40 | < 5.60 |  |  |  |
| CCOC(=O)c1[nH]c2cc(OC)c(OC)cc2c1Sc1ccccc1 | 4.85 | < 5.60 |  |  |  |
| O=C(OCc1ccccc1)c1[nH]c2ccccc2c1Sc1ccccc1 | < 4.40 | < 5.60 |  |  |  |
| COC(=O)c1[nH]c2ccc([N+](=O)[O-])cc2c1Sc1cc(OC)c(OC)c(OC)c1 | 5.35 | 6.92 |  | 32 |  |
| CCOC(=O)c1[nH]c2ccc(OC)cc2c1Sc1ccccc1OC | 4.80 | 6.46 | 5.66 |  |  |
| CCOC(=O)c1[nH]c2ccc(Cl)cc2c1Sc1cc(OC)c(OC)c(OC)c1 | 5.66 | 6.96 | 7.03 | 53 |  |
| COC(=O)c1[nH]c2cc(OC)ccc2c1Sc1ccccc1 | < 4.40 | < 5.60 |  |  |  |
| CCOC(=O)c1[nH]c2ccc(OC)cc2c1Sc1cccc(OC)c1 | 5.51 | 6.55 | 6.23 | 39 |  |
